Assay outcomes from PubChem BioAssay.
The list is a sample of the results.
Apaf1 activ = activators of human Apaf-1 apoptosome, primary screen, biochemical, DEVD-Rh110 fluorescence, uHTS | Apaf-1 apoptosome caspase-3 activation; active compounds read low | activity change, negative = activation, % at 20 µM | 330,000 compounds, 0.31% hits;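 active = activity change at or below -40% at 20 µM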
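System: Reconstituted apoptosome of Apaf-1, cytochrome c, caspase-9, procaspase-3 | Reagent: dATP, cytochrome c, and (Z-DEVD)2-Rh110 caspase-3 substrate | Times: 30 min compound preincubation and 50 min reaction, both room temperature | Detection: Caspase-3-released Rh110 fluorescence, 540 nm emission, 480 nm excitation | Measure: Caspase-3 activity via Apaf-1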
Rh110 act interf = Rh110 fluorescence interference by putative Apaf-1 activators, confirmation, artefact control for Apaf-1 activator project, biochemical, 20 µM; shares compounds with Apaf1 activ; quenched caspase reaction, Ex480/Em540; fluorescence interference (activity change), % at 20 µM, hits read low; 980 tested, under 10 active;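 active = mean activity change at or below -40% when tested at 20 µM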
Apaf-1 act conf2 = Apaf-1 activators, single-dose retest, confirmation, biochemical, fluorescence, DEVD-Rh110, 20 µM. activity change, negative = activation, % at 20 µM. reconstituted apoptosome caspase-3 activity; active compounds read low. shares compounds with Apaf1 activ. 980 compounds, 5% hits. AID 504617, 2011;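 active = mean activity change at or below -40%, meaning activation of 40% or more, at 20 µM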
Hits are given with their value; n = inactive; x = no result shown.

SMILES	Apaf1 activ	Rh110 act interf	Apaf-1 act conf2
COc1ccc(NC(=O)CC2Nc3cccc4cccc(c34)NC2=O)cc1 (stereo not drawn)	n	x	x
COc1ccc(-c2sc3cc4c(cc3c2C#CC2(N)CCCCC2)OCO4)cc1	n	x	x
O=C1CCc2ccc(OCCCCN3CCN(c4cccc(Cl)c4Cl)CC3)cc2N1	n	x	x
C#CCOCCOCCOCCNc1nc(N2CCN(C(=O)CCCCCCCCCCNC(=O)[C@H]([C@@H](C)CC)n3cc(CCCCN=C(N)N)nn3)CC2)nc(N2CCN(C(=O)CCCCCCCCCCNC(=O)[C@H](CCCCN)n3cc(C[C@@H](C)CC)nn3)CC2)n1	n	x	x
CC(=O)N=Cc1c(C)c(C#N)c(=O)n(C)c1O	n	x	x
CCOC(=O)c1c(NC(=O)c2ccno2)c2cc([N+](=O)[O-])ccc2n1C	-45.2	n	n
COc1ccc(C(=O)c2ccc3oc(-c4ccc(OC)cc4)c(C#CCCO)c3c2)cc1	-65.5	n	n
CCOc1cccc(-c2cc(=O)[nH][nH]2)c1	n	x	x
CCc1ccc(OCC(O)CN2CCC(CN3C(=O)c4cccc5cccc(c45)C3=O)CC2)cc1 (stereo not drawn)	n	x	x
S=c1nc(-c2ccc(Cl)cc2)[nH][nH]1	-396	n	n
Clc1ccc(N=c2ssnc2Cl)nc1	n	x	x
COc1ccc(C[C@H]2CN3C(=NC[C@@H]3C(C)C)N2C[C@H](C)NC(=O)c2ccc(C)c(Br)c2)cc1	n	x	x
CN1/C(=N\O)c2cccc3cccc1c23	n	x	x
CC(C)[C@H](N)C(=O)OCCOCn1cnc2c(=O)[nH]c(N)nc21	n	x	x
CCOC(=O)CSc1nc2cc(C(=O)NCc3ccco3)ccc2c(=O)n1-c1ccc(F)cc1	-105.2	n	n
CCc1ccc(Nc2n[n+](-c3ccccc3)c(-c3c(Cl)cccc3Cl)s2)cc1	n	x	x
CCC(Cc1ccccc1)NC(=O)CCn1cccc1 (stereo not drawn)	-220	n	n
CC(=O)c1cc(C#N)c(Oc2cccc(C(F)(F)F)c2)nc1C	-151	n	n
Clc1ccc(CSc2nnc3ccccn23)c(Cl)c1	-40.1	n	n
Cc1cc(=O)[nH]c(N/N=C/c2ccc(Cl)c([N+](=O)[O-])c2)n1	-73	n	n
Cc1ccc(NC2=C/C(=N/S(=O)(=O)c3cccs3)c3ccccc3C2=O)cc1	n	x	x
O=C(O)c1cc(O)c2c(c1)[C@@H]([C@H]1c3cc(C(=O)O)cc(O)c3C(=O)c3c(O[C@@H]4O[C@H](CO)[C@@H](O)[C@H](O)[C@H]4O)cccc31)c1cccc(OC3O[C@H](CO)[C@@H](O)[C@H](O)[C@H]3O)c1C2=O (stereo partly drawn)	n	x	x
CCCCCCOc1ccc(/C(C)=N/NC2=NCCN2)cc1[N+](=O)[O-]	n	x	x
CCN(CC)C(=O)[C@H]1C[C@H](CC(=O)NCc2cccc(C(F)(F)F)c2)C(=O)N2CCc3c([nH]c4ccc(Cl)cc34)[C@]12C	n	x	x
CC1=C(CC(=O)c2ccccc2)C(=O)c2ccccc2C1=O	n	x	x
SMILES	Apaf1 activ	Rh110 act interf	Apaf-1 act conf2
COc1ccc2nc(NC(=O)c3sc4nc(C)cc(C)c4c3N)sc2c1	-41	n	n
CCc1ccc(OCC(=O)N/N=C2\CC(=O)c3ccccc32)cc1	n	x	x
CCCCC(CC)CN1C(=O)/C(=C/c2ccncc2)SC1=S (stereo not drawn)	n	x	x
CCN1CCN(Cc2ccc(NC(=O)c3ccc(C)c(NC(=O)c4csc(-c5ccncc5)n4)c3)cc2C(F)(F)F)CC1	n	x	x
CC(C)N1CCc2c(sc(NC(=O)c3cc(-c4cccs4)nc4ccccc34)c2C(N)=O)C1	n	x	x
O=C1C(=Cc2ccco2)C(=O)c2ccccc21	n	x	x
CCCCC[n+]1ccn(C2=C([O-])c3ccccc3C(=O)/C2=N\S(=O)(=O)c2ccc(Br)cc2)c1	n	x	x
CCC(C)n1c(NC(=O)c2ccccc2)c(C#N)c2nc3ccccc3nc21 (stereo not drawn)	n	x	x
CC(C)(C)C(=O)[C@@H]1[C@@H]2C(=O)N(C3CCCCC3)C(=O)[C@@H]2[C@H]2c3ccccc3C=CN12	n	x	x
CCN(CC)c1ccc(/C=N/N=C(N)N)c(O)c1	-156	n	n
CCN(CC)C(=O)C1CCCN(C(=O)Nc2ccc3nsnc3c2)C1 (stereo not drawn)	n	x	x
Cc1ccc(C(=O)N/N=C/c2ccc(-c3ccccc3[N+](=O)[O-])o2)cn1	n	x	x
Cc1cc2c(N)cccc2nn1	n	x	x
C=CCC[C@@H](Cc1ccc(F)cc1)C(=O)OC[C@H]1CCCN1C(=O)[C@@H](CC=C)CC(=O)N[C@H](CO)Cc1ccccc1	n	x	x
CN(C)CCOc1ccc(-c2c(-c3ccccc3)sc3ccccc23)cc1	n	x	x
